HIF activator: HIF pathway transcriptional activators, primary screen, cell-based, U2OS HRE-luciferase, luminescence; U2OS HRE-luciferase reporter; normalized: DMSO 0%, desferrioxamine 100%; activation, % at 7.5 µM (by protocol); 300,000 tested, 0.32% active; AID 1910, 2009;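 active means mean activation of at least 10% of the iron chelator positive control signal, with at least half of replicates also reaching 10%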
Hsp70 act: Hsp70 transcriptional activators, primary screen, cell-based, HeLa, Hsp70 promoter luciferase, luminescence, 10 µM | 200,000 tested, 0.04% active | HeLa Hsp70 promoter luciferase reporter; scaled: vehicle 0, proteasome-inhibitor control 100% | activation, % at 10 µM | AID 1203, 2008;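 active means activation above the mean across all tested compounds plus 3 SD, cutoff set per campaign, cut at about 5.5% in these data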;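 further: 100% = MG132 at 30 µM as the positive control and 0% = DMSO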
GAA850 FXN act: FXN promoter activators, primary screen, cell-based, luciferase luminescence, HEK293 lucGAA850. HEK293 lucGAA850 FXN promoter luciferase reporter, 24 h; percent of 10 µM SAHA response. activation, % at 6 µM. 360,000 tested, 0.56% active. AID 540364, 2011;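 active means activation above the average of all compounds screened plus 3 SD, cutoff fixed separately per campaign, cut at about 7.5% in these data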;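 further: 0% = DMSO wells and 100% = 10 µM SAHA wells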
ABHD5-PLIN5 inh: ABHD5-PLIN5 interaction inhibitors, primary screen, cell lysate, split luciferase complementation, luminescence; Perilipin-5 (Homo sapiens) + 1-acylglycerol-3-phosphate O-acyltransferase ABHD5 (Homo …; Split G. princeps luciferase complementation, 4 h; inhibition, % at 4 µM; 360,000 tested, 0.78% active; AID 602281, 2012;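 active means inhibition above the mean inhibition across every tested compound plus 3 SD, cut at about 22% in these data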;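 further: 0% = DMSO only wells and the 100% control is not disclosed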
Target sequence (Q00G26 whole entry, looked up): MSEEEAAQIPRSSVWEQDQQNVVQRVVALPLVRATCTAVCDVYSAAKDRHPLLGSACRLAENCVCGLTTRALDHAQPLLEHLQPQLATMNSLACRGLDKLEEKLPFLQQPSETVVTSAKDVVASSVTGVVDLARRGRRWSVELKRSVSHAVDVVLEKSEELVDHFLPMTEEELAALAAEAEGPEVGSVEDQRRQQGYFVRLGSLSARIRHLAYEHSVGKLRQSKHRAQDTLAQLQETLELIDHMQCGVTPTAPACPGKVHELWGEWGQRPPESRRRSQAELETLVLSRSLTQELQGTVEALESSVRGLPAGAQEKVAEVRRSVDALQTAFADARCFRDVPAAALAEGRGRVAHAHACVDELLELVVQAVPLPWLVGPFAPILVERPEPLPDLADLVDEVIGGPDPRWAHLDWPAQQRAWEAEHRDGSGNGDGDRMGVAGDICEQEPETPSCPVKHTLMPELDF
Target sequence (Q8WTS1 whole entry, looked up): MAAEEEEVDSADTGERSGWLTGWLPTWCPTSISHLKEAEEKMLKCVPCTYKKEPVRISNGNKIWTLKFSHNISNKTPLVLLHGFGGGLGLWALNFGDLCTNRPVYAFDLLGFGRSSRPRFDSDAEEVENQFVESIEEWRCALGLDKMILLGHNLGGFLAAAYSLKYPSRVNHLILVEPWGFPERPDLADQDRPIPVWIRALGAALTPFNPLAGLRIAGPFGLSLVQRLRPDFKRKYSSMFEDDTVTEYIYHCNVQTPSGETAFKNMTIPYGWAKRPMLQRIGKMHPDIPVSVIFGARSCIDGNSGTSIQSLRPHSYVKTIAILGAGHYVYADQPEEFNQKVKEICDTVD
Rad51 HR inh: human RAD51 strand exchange inhibitors, primary screen, biochemical, fluorescence; AID 1385, 2008; inhibition, % at 10 µM; 200,000 tested, 0.085% active; hRad51 DNA strand exchange, fluorescence dequenching;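 active means inhibition above 40% at the single screening dose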;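 further: 0% = DMSO control wells and 100% = blanks with heterologous ssDNA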
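Material: Human Rad51 nucleoprotein filaments preassembled on unlabelled ssDNA | Also added: Labelled 47-mer dsDNA for strand exchange | Dosing: Single dose, 10 µM final compound | Schedule: 30-min compound preincubation and 15-min exchange, both room temperature | Technique: Fluorescence dequenching at 485/520 nm | Measure: Percent inhibition relative to plate controls and blanks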
TAG inh: inhibitors of triacylglycerol accumulation, primary screen, cell-based, uHTS, fluorescence, H9c2. 230,000 tested, 0.66% active. H9c2 cells, Nile Red lipid (TAG) fluorescence; cells loaded with 200 µM oleic acid. inhibition, % at 12.5 µM. AID 651582, 2012;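 active means pattern-corrected inhibition of lipid staining of at least 50% with the nuclear-stain viability signal not falling by more than 50%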;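 further: 0% = DMSO wells and 100% = triacsin C control wells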
GAA30 counter: GAA30 FXN promoter activators, confirmation, counter-screen for GAA850 frataxin promoter activator project, cell-based, luminescence, HEK293, lucGAA30, triplicate. HEK293 lucGAA30 FXN promoter luciferase, 24 h; DMSO = 0%, 5 µM ipriflavone = 100%. AID 588350, 2011. 1,900 tested, 66% active. activation, % at 6 µM. shares compounds with GAA850 FXN act;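 active means mean activation above the mean of solvent-only control wells plus 3 SD, cut at about 22% in these data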;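 further: counterscreen of GAA850 promoter hits where activity marks nonselective or luminescence artifacts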
GAA850 confirm: FXN GAA850 promoter activators in reporter cells, confirmation, cell-based, luminescence, HEK293 lucGAA850, triplicate; HEK293 lucGAA850 FXN promoter luciferase reporter, 24 h; 100% = activation by SAHA; AID 588351, 2011; shares compounds with GAA850 FXN act; activation, % at 6 µM; 1,900 tested, 86% active;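 active means mean activation above a set limit taken from the primary screen, cut at about 8% in these data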;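 further: 0% = DMSO wells and 100% = 10 µM SAHA wells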
Starred values were filed as active, the others as inactive; x = not tested or not shown. In the library only some 1.9% were active in any assay of this set; here they are far more common.

SMILES	HIF activator	Hsp70 act	GAA850 FXN act	ABHD5-PLIN5 inh	Rad51 HR inh	TAG inh	GAA30 counter	GAA850 confirm
CN(C)C(CNC(=O)CSc1nc2sc3c(c2c(=O)n1C)CCCC3)c1ccccc1 (stereo unspecified)	x	x	7.9*	1	x	25	8	7.6*
C/C(=N\NC(=O)c1cccs1)c1ccc2c(c1)OCO2	2	0	7.6*	-3	2	x	77*	25*
CC(C)(C)NC(=O)C(C1CC1)n1c(=O)c(-c2cc3ccccc3[nH]2)nc2ccccc21 (stereo unspecified)	x	x	x	-13	x	x	x	x
CC(=O)c1c(-c2ccccc2)[nH]c2ccccc12	-8	x	-2	2	x	-8	x	x
CCCn1c(SCc2ccc(Cl)cc2)nc2c1c(=O)[nH]c(=O)n2C	0	0	9.3*	1	2	-159	10	15*
Cc1cccc(/C=N\Nc2cn[nH]c(=O)c2Cl)c1	1	0	22*	-4	x	x	66*	24*
Cc1cccc(NCc2nc3ccccc3n2Cc2ccccc2)c1	1	0	3	1	-6	x	x	x
COc1ccc(CCC(=O)Nc2cc(S(=O)(=O)N3CCOCC3)ccc2OC(C)C)cc1	x	x	3	1	x	11	x	x
c1cncc(-c2nc3ccccc3s2)c1	2	x	7.7*	5	9	-2	86*	28*
O=c1c(Cl)c(Cl)cnn1Cc1ccc(F)cc1	0	0	4	2	-6	x	x	x
Cn1c(=Nc2ccc(N3CCOCC3)cc2)ccc2ccccc21	-1	0	-2	4	9	-6	x	x
CC(C)(C)N1C(=O)[C@H]2[C@@H](c3ccc(Br)cc3)N3C(=O)N(c4cccc(F)c4)C(=O)[C@@]3(Cc3ccccc3)[C@H]2C1=O	0	x	6	5	x	x	x	x
COc1cccc(Nc2nc(C(N)CCc3ccccc3)cs2)n1 (stereo unspecified)	x	x	8.3*	1	x	14	-4	7.7*
Brc1ccc2oc(-c3ccn[nH]3)cc2c1	3	x	7.8*	2	7	6	116*	38*
CC(OC(=O)Cn1[nH]c(=O)c2ccccc2c1=O)C(=O)Nc1ccccc1[N+](=O)[O-] (stereo unspecified)	-1	x	-2	-13	x	-12	x	x
CC(=O)Oc1ccc(C(=O)Cc2ccccn2)c(O)c1	0	0	11*	1	-8	x	23*	12*
Cc1c(C(=O)Nc2ccccc2)csc1-c1ccccc1	-1	0	8.5*	-3	20	x	113*	29*
O=C1C=CC(=O)N1Cc1ccncc1	x	x	3	0	x	1	x	x
CCCc1nnc(NC(=O)CCC(=O)N2CCN(Cc3ccc(Cl)cc3)CC2)s1	0	x	0	5	x	x	x	x
O=C(COc1ccc(Cl)cc1Cl)N/N=C/c1ccc[nH]1	1	x	1	-4	x	x	x	x
CCOC(=O)CS(=O)(=O)c1nc(-c2ccc(F)cc2)cc(C(F)(F)F)n1	-2	0	21*	53*	-7	18	-77	-24
COc1cccc(/C=C2\SC(=S)N(CCC(=O)NC3C=CS(=O)(=O)C3)C2=O)c1 (stereo unspecified)	1	x	10*	7	x	x	30*	14*
CC1=CC(=C2C(=O)c3ccccc3C2=O)C=C(C)N1C	2	0	8.2*	8	x	x	111*	34*
Cn1c2ccccc2c(=O)c2ccc(-c3ccc4c(c3)OCO4)cc21	4	x	6	-5	x	-12	x	x
Cc1ccc(-c2nc3ccccc3nc2Cl)cc1	3	0	3	-3	9	-4	x	x
SMILES	HIF activator	Hsp70 act	GAA850 FXN act	ABHD5-PLIN5 inh	Rad51 HR inh	TAG inh	GAA30 counter	GAA850 confirm
Cc1ccc(-c2csc(C(C#N)=C3CCCC3)n2)cc1	3	0	4	5	3	-14	x	x
O=C(NN=C1CCCC1)c1cccs1	6	0	4	-3	-49	-4	x	x
COc1ccc(S(=O)(=O)Nc2ccccc2OC)cc1C	-1	0	8.9*	3	-2	x	10	7
COc1cc(NC(=O)COC(=O)CO/N=C(\C)c2ccc3c(c2)OCO3)cc(OC)c1	x	x	0	4	x	8	x	x
C/C(=N\NC(=O)c1ccccc1)c1ccc(N2CCCCC2)cc1	x	0	8.0*	-2	8	x	98*	34*
O=C(Nc1ccccc1Cl)c1ccccc1CC(O)(c1ccccc1)c1ccccc1	x	x	14*	1	x	-7	9	12*
CCCN=C1N(CC)C[C@@H]2[C@@H]3C(=O)N(Cc4ccccc4)C(=O)[C@@H]3[C@](Cc3ccccc3)(C(=O)OC)N12	x	x	-3	-5	x	-3	x	x
CNc1ccc2nnc(C(F)(F)C(F)(F)C(F)(F)F)n2n1	-1	0	1	-5	-7	-6	x	x
O=C(Cc1ccccc1)c1ccc(N2CCOCC2)cc1	x	x	2	-5	x	3	x	x
COc1cccc(N=Nc2ccc(O)c3ncccc23)c1	7	x	9.6*	2	x	x	-107	-33
CC(C)c1ccccc1NC(=O)Nc1nc(C(N)Cc2ccc(C(F)(F)F)cc2)cs1 (stereo unspecified)	x	x	-2	-15	x	122	x	x
O=C(Nc1ccncc1)Nc1cccc(F)c1	1	x	2	0	x	7	x	x
Fc1cccc(Cn2ccc(-c3ccc4c(c3)OCO4)n2)c1	4	0	9.4*	3	-15	-83	84*	25*
CC(C)N1C(=O)S/C(=C\c2ccc(-c3ccc(Cl)c(C(=O)O)c3)o2)C1=O	3	x	8.2*	7	x	0	116*	38*
CC(C)CN1CN(Cc2ccccc2)CNC1=S	0	0	2	1	-2	x	x	x
COc1cccc(-c2ccc(SCc3ccccn3)nn2)c1	3	0	8.7*	0	-2	-9	110*	36*

Screening results from PubChem BioAssay.
